A selection: hits, their analogues and other compounds. The true share with any hit is near 5.8%.
IDH1 R132H inh: inhibitors of human IDH1 R132H; IDH1 R132H reductase, diaphorase/resazurin fluorescence, 60 min; AID 624101; inhibition, % at 10 µM; actives 0.18% (n = 70,000); O75874; in the data active = inhibition above about 34%;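 note: 0% = DMSO and 100% = no enzyme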
KDM4C inh: inhibitors of human demethylase GASC-1 KDM4C; Q9H3R0; GST-KDM4C 2-372, H3K9me3 peptide, LANCE TR-FRET; inhibition, % at 12.5 µM; actives 0.15% (n = 96,000); AID 720574;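 active = mean replicate inhibition above about 25%, with at least 55% of replicates also reaching it, limit read from the data, passing the limit was not always enough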
Target sequence (Q9H3R0 2-372 limits assumed): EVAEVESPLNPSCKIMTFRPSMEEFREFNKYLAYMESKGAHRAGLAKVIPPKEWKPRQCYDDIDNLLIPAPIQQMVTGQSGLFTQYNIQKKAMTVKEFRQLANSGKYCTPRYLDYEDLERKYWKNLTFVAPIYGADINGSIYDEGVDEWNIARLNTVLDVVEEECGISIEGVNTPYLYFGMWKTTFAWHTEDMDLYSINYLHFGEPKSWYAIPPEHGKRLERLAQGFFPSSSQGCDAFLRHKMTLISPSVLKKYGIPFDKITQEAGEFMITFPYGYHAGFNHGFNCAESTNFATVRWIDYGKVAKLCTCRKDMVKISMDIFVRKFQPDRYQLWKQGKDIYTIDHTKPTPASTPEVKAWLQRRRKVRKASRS
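System: N-terminal GST-fused human GASC-1 (KDM4C) fragment, residues 2-372; amount: enzyme final amount 10 nM; incubation: reaction 30 min RT, detection step 1 h RT; medium: HEPES buffer, pH 7.5, plus ascorbate; technique: LANCE TR-FRET, Eu antibody, ULight-streptavidin, EDTA, ex 340 nm, em 618/671 nm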
Tcruzi prolif: inhibitors of T. cruzi proliferation. actives 5.9% (n = 77,000). inhibition, % at 8.34 µM. T. cruzi beta-gal in NIH3T3, GalScreen luminescence, 90 h. AID 624255;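 active = mean inhibition above about 93%, with at least 55% of replicates each passing it, limit read from the data, passing the limit was not always enough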
Pf Dd2 inh: inhibitors of Plasmodium falciparum Dd2 growth; P. falciparum Dd2 growth, SYBR Green, 72 h; hits give low values; activity change, % at 10 µM; actives 2.3% (n = 94,000); in the data active = activity change below about -80%
Active calls of the source: *; . = not tested or not shown; ! = not confirmed by another sample.

SMILES	IDH1 R132H inh	KDM4C inh	Tcruzi prolif	Pf Dd2 inh
COc1ccc(S(=O)(=O)Nc2ccc3c(c2)C(=O)N([C@@H](C)CO)C[C@@H](C)[C@@H](CN(C)Cc2ccc(Cl)c(Cl)c2)OCCCC[C@@H](C)O3)cc1	0	1	.	-68
CO[C@@H]1CN(C)C(=O)c2ccc(NC(=O)Nc3cccc(F)c3)cc2OC[C@@H](C)NC[C@@H]1C	0	-1	41	17
C[C@@H]1CN([C@H](C)CO)C(=O)c2cc(NC(=O)Nc3ccc(C(F)(F)F)cc3)ccc2O[C@@H](C)CCCCO[C@@H]1CN(C)Cc1ccc(Cl)c(Cl)c1	.	-1	48	-87*
C[C@@H]1CN([C@H](C)CO)C(=O)c2cc(C#CCc3ccccc3)cnc2O[C@@H]1CN(C)CC1CC1	-2	-1	26	-81*
COc1ccc(-c2nc(SCc3ccc(OC)c([N+](=O)[O-])c3)n[nH]2)cc1	1	.	.	.
CC(C)C#Cc1cnc2c(c1)C(=O)N([C@H](C)CO)C[C@H](C)[C@@H](CN(C)C(=O)Nc1cccc(F)c1)O2	-2	7	88	-24
COc1ccc(CN2CC3(CN(C(=O)Cc4ccccc4)C3)c3c([nH]c4cc(OC)ccc34)[C@@H]2CO)cc1	.	-1	.	-86*
C[C@H]1CN([C@@H](C)CO)C(=O)c2cc(NC(=O)Nc3ccc(C(F)(F)F)cc3)ccc2O[C@H]1CN(C)CC1CCCCC1	1	.	71	-48
COc1ccc(NC(=O)C(C)N(c2ccc(Cl)cc2)S(C)(=O)=O)cc1OC (configuration not stated)	0	.	.	.
O=C(C[C@@H]1CC[C@@H]2[C@H](COC[C@@H](O)CN2Cc2cc(F)ccc2F)O1)N[C@H]1CCN(Cc2ccccc2)C1	.	0	95	-28
C[C@H](CO)N1C[C@H](C)[C@@H](CN(C)Cc2ccc(C(=O)Nc3ccccc3N)cc2)Oc2ccc(NC(=O)Nc3ccc(C(F)(F)F)cc3)cc2C1=O	0	-1	-206	-90*
CCCN(C)C[C@H]1OCCCC[C@@H](C)Oc2ccc(NS(=O)(=O)c3ccc(OC)cc3)cc2C(=O)N([C@@H](C)CO)C[C@H]1C	1	-1	37	-88*
Cc1ccc(S(=O)(=O)N2C(=O)CCC2C(=O)Nc2cc(C(F)(F)F)ccc2Cl)cc1 (configuration not stated)	-1	.	.	.
C[C@@H]1CCCCO[C@@H](CN(C)C(=O)Nc2cccc3ccccc23)[C@@H](C)CN([C@@H](C)CO)C(=O)c2cc(NC(=O)Nc3cccc4ccccc34)ccc2O1	.	0	26	-83*
COc1ccc(S(=O)(=O)N(C)C[C@H]2Oc3c(NC(=O)Nc4ccc5c(c4)OCO5)cccc3C(=O)N([C@@H](C)CO)C[C@H]2C)cc1	.	0	1	-86*
CCCN(C)C[C@H]1OCCCC[C@@H](C)Oc2ccc(NS(=O)(=O)c3c(C)noc3C)cc2C(=O)N([C@@H](C)CO)C[C@H]1C	0	-1	.	-85*
COC(=O)C[C@H]1CC[C@H]2[C@@H](COc3ccc(NC(=O)c4ccccc4OC)cc3C(=O)N2C)O1	.	-1	.	2
CC(=O)N1CC[C@H]2[C@H](CO)Nc3ccc(C#Cc4ccccc4F)cc3[C@H]21	.	-3	.	-21
COc1ccccc1NC(=O)N(C)C[C@@H]1Oc2ncc(C#CC(C)C)cc2C(=O)N([C@@H](C)CO)C[C@H]1C	1	7	51	-82*
COc1cccc(CN2C[C@@H]3N[C@H](C2)C3c2ccc(-c3ccncc3)cc2)c1 (some centres not stated)	.	-1	.	-89*!
CN(C)CCCNC(=O)[C@H]1[C@H](CO)[C@H]2Cn3c(cccc3=O)[C@@H]1N2C(=O)Nc1cc(F)ccc1F	.	2	13	.
CCC(=O)N1C[C@H]2[C@@H](c3ccccc31)[C@@H](CO)N2C(=O)CC	.	-1	60	-21
CCS(=O)(=O)N1CCCCN2[C@H](CO)[C@@H](c3ccc(-c4cccc(C#N)c4)cc3)[C@H]2C1	.	-2	71	-38
O=C(C1CCCC1)N1CC(=O)N2[C@@H](CO)[C@H](c3ccc(C#CCc4ccccc4)cc3)[C@@H]2C1	.	1	.	-93*
C[C@@H]1CN([C@@H](C)CO)C(=O)c2cccc(NC(=O)CCCCCC(=O)Nc3ccccc3N)c2O[C@@H]1CN(C)Cc1ccc(Oc2ccccc2)cc1	.	-1	.	-91*
SMILES	IDH1 R132H inh	KDM4C inh	Tcruzi prolif	Pf Dd2 inh
COc1ccc(Cn2c(C)cc(O)cc2=O)cc1OC	-1	.	.	.
OC[C@@H]1Nc2ccc(-c3cccc(F)c3)cc2[C@@H]2[C@H]1CCN2Cc1ccncc1	.	5	.	-92*
O=C(C[C@H]1C[C@H]2c3cc(NC(=O)Nc4ccc(C(F)(F)F)cc4)ccc3O[C@H]2[C@@H](CO)O1)NCc1ccc(Cl)cc1	-1	0	67	4
Cc1cc(NC(=O)NCCCN2CCN(C3CCCCC3)CC2)ccc1Cl	0	.	.	.
Cc1noc(C)c1NC(=O)N(C)C[C@H]1OCc2cn(nn2)CCCC(=O)N([C@H](C)CO)C[C@@H]1C	-1	.	-9	9
CCCN(C)C[C@@H]1OCCCC[C@H](C)Oc2ccc(NC(=O)Nc3cccc4ccccc34)cc2C(=O)N([C@H](C)CO)C[C@@H]1C	-30	19	.	-88*
C[C@H]1CN([C@@H](C)CO)C(=O)c2c(c3ccccc3n2C)-c2ccccc2CO[C@@H]1CN(C)Cc1ccc(-c2ccccc2)cc1	.	-3	.	-92*
COCC(=O)Nc1ccc2c(c1)C(=O)N(C)C[C@@H](OC)[C@H](C)CN(C(=O)CN1CCOCC1)[C@H](C)CO2	0	0	21	.
COc1ccc2c3c(n(C)c2c1)[C@@H](CO)N(Cc1ccc(Cl)cc1)CC31CCN(CC2CC2)CC1	.	2	.	-91*
CCCN(C)C[C@H]1OCCCC[C@H](C)Oc2ccc(NS(=O)(=O)c3ccc(F)cc3)cc2C(=O)N([C@@H](C)CO)C[C@@H]1C	3	-1	72	-85*
COCc1cn(CC[C@@H]2CC[C@H](NC(=O)CCN3CCCCC3)[C@@H](CO)O2)nn1	68*	67*	-27	6
CC(=O)N1[C@@H]2c3ccc(/C=C/c4ccccc4)c(=O)n3C[C@@H]2[C@@H](CO)[C@@H]1C(=O)Nc1nccs1	.	1	22	.

Source: PubChem BioAssay (Broad Institute)
